Assay results published in ChEMBL document CHEMBL4316659, “Selective Antiproliferative Withanolides from Species in the Genera Eriolarynx and Deprea” (J Nat Prod, 2019).

Legend:
[1] = test system: SW1573; assay: (§1) Resistance factor, ratio of GI50 for Antiproliferative activity against human SW1573 cells over-expressing P-gp incubated for 48 hrs in absence of P-gp and CYP3A4/5 inhibitor verapamil by SRB assay to GI50 for antiproliferative activity against human SW1573 cells incubated for 48 hrs in absence of P-gp and CYP3A4/5 inhibitor verapamil by SRB assay; type: functional
Outline: (§2)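 Resistance factor is GI50 in SW1573/Pgp divided by GI50 in wild-type SW1573. Both come from 48 h SRB assays, run with 10 μM verapamil (final) or without it.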

[2] = Ratio of GI50 for antiproliferative activity against human hTERT-BJ cells incubated for 48 hrs by SRB assay to GI50 for antiproliferative activity against human A549 cells incubated for 48 hrs by SRB assay
Outline: (§3)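 Selectivity is GI50 in the nontumor BJ-hTERT fibroblasts divided by GI50 in each tumor line. All values come from the same 48 h SRB assay, with 0.01−100 μM serial dilutions.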

[3] = test system: A549; assay: Antiproliferative activity against human A549 cells incubated for 48 hrs by SRB assay; type: functional; settings: A549, 48 h
Outline: (§4)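 Cells kept in RPMI 1640 with 5% FBS and 2 mM L-glutamine at 37 °C under 5% CO2. Seeded at 2500 (A549, HBL-100, HeLa, SW1573) or 5000 (T-47D, WiDr, BJ-hTERT) cells/well and left 24 h. Compounds added as serial dilutions (0.01−100 μM) for 48 h. SRB staining read at 530 and 620 nm. GI50 calculated by NCI formulas. Mean of at least two independent experiments ± SD.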

[4] = test system: SW1573; assay: Antiproliferative activity against human SW1573 cells incubated for 48 hrs by SRB assay; type: functional; settings: SW1573, 48 h; outline: as §4
[5] = Ratio of GI50 for antiproliferative activity against human hTERT-BJ cells incubated for 48 hrs by SRB assay to GI50 for antiproliferative activity against human WiDr cells incubated for 48 hrs by SRB assay; type: toxicity, cell-based; settings: hTERT-BJ cells versus WiDr cells, read-out: RatioGI50; outline: as §3
[6] = test system: HeLa; assay: Antiproliferative activity against human HeLa cells incubated for 48 hrs by SRB assay; type: functional; outline: as §4
[7] = test system: SW1573; assay: Antiproliferative activity against human SW1573 cells incubated for 48 hrs in presence of P-gp and CYP3A4/5 inhibitor verapamil by SRB assay; type: functional; settings: SW1573, 48 h
Outline: (§5)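 Wild-type SW1573 (2500 cells/well) and P-gp-overexpressing SW1573/Pgp (5000 cells/well) in RPMI 1640 with 5% FBS. Seeded 24 h, then exposed 48 h to serial dilutions (0.01−100 μM) with or without 10 μM verapamil (final) in the medium. Paclitaxel and vinblastine were reference drugs. SRB read at 530/620 nm. GI50 by NCI formulas, mean of at least two independent experiments ± SD.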

[8] = test system: SW1573; assay: Antiproliferative activity against human SW1573 cells over-expressing P-gp incubated for 48 hrs in absence of P-gp and CYP3A4/5 inhibitor verapamil by SRB assay; type: functional; settings: SW1573, 48 h; outline: as §5
[9] = test system: WiDr; assay: Antiproliferative activity against human WiDr cells incubated for 48 hrs by SRB assay; type: functional; outline: as §4
[10] = Ratio of GI50 for antiproliferative activity against human hTERT-BJ cells incubated for 48 hrs by SRB assay to GI50 for antiproliferative activity against human SW1573 cells incubated for 48 hrs by SRB assay; type: toxicity, cell-based; settings: hTERT-BJ cells versus SW1573 cells, read-out: RatioGI50; outline: as §3
[11] = Ratio of GI50 for antiproliferative activity against human hTERT-BJ cells incubated for 48 hrs by SRB assay to GI50 for antiproliferative activity against human HeLa cells incubated for 48 hrs by SRB assay; type: toxicity, cell-based; settings: hTERT-BJ cells versus HeLa cells, read-out: RatioGI50; outline: as §3
[12] = Antiproliferative activity against human hTERT-BJ cells incubated for 48 hrs by SRB assay; type: cell-based; outline: as §4
[13] = Ratio of GI50 for antiproliferative activity against human hTERT-BJ cells incubated for 48 hrs by SRB assay to GI50 for antiproliferative activity against human HBL100 cells incubated for 48 hrs by SRB assay; outline: as §3
[14] = test system: T47D; assay: Antiproliferative activity against human T47D cells incubated for 48 hrs by SRB assay; type: functional; outline: as §4
[15] = test system: SW1573; assay: Antiproliferative activity against human SW1573 cells over-expressing P-gp incubated for 48 hrs in presence of P-gp and CYP3A4/5 inhibitor verapamil by SRB assay; type: functional; settings: SW1573, 48 h; outline: as §5
[16] = test system: SW1573; assay: as §1, with “presence” for “absence”; type: functional; outline: as §2
[17] = Ratio of GI50 for antiproliferative activity against human hTERT-BJ cells incubated for 48 hrs by SRB assay to GI50 for antiproliferative activity against human T47D cells incubated for 48 hrs by SRB assay; type: toxicity, cell-based; settings: hTERT-BJ cells versus T47D cells, read-out: RatioGI50; outline: as §3
[18] = test system: SW1573; assay: Antiproliferative activity against human SW1573 cells incubated for 48 hrs in absence of P-gp and CYP3A4/5 inhibitor verapamil by SRB assay; type: functional; settings: SW1573, 48 h; outline: as §5
[19] = test system: HBL-100; assay: Antiproliferative activity against human HBL100 cells incubated for 48 hrs by SRB assay; type: functional; settings: HBL-100, 48 h; outline: as §4

Compound | RatioGI50 [1] | RatioGI50 [2] | GI50 [3] | GI50 [4] | selectivity ratio at 48 h [5] | GI50 [6] | GI50 [7] | GI50 [8] | GI50 [9] | selectivity ratio at 48 h [10] | selectivity ratio at 48 h [11] | GI50 at 48 h [12] | RatioGI50 [13] | GI50 [14] | GI50 [15] | RatioGI50 [16] | selectivity ratio at 48 h [17] | GI50 [18] | GI50 [19]
CCO[C@@H]1O[C@@](C)([C@H]2CC(C)=C(C)C(=O)O2)[C@H]2CC[C@H]3[C@@H]4[C@@H](O)C=C5[C@@H](O)C=CC(=O)[C@]5(C)[C@H]4CC[C@]123 | 1.1 | 2 - 10 | 2.8 µM | 2.4 µM | 2 to 10 | 2.5 µM | 3.9 µM | 2.3 µM | 6.1 µM | 2 to 10 | 2 to 10 | > 10 µM | 2 - 10 | 4.7 µM | 1.7 µM | 0.4 | 2 to 10 | 2.1 µM | 3.2 µM
C[C@]12C(=O)C=CC=C1[C@H](O)[C@H]1O[C@]3([C@@H]4C[C@]5(C)C(=O)O[C@H]4C[C@@]5(C)O)CC[C@@]4(O3)[C@H]1[C@@H]2CC[C@]4(C)O | 1.1 |  | > 10 µM | 4.4 µM |  | 3.3 µM | 5.5 µM | 4.5 µM | > 10 µM |  |  | 5.3 µM |  | 6.4 µM | 2.7 µM | 0.5 |  | 4.1 µM | > 10 µM
C[C@]12C(=O)C=CCC1=C[C@H]1O[C@]3([C@@H]4C[C@]5(C)C(=O)O[C@H]4C[C@@]5(C)O)CC[C@@]4(O3)[C@H]1[C@@H]2CC[C@]4(C)O |  | 2 - 10 | > 10 µM | > 10 µM | 2 to 10 | > 10 µM |  |  | > 10 µM | 2 to 10 | 2 to 10 | > 10 µM | 2 - 10 | > 10 µM |  |  | 2 to 10 |  | > 10 µM
C[C@]1(O)CC[C@H]2[C@H]3[C@H](O[C@]4([C@@H]5C[C@]6(C)C(=O)O[C@H]5C[C@@]6(C)O)CC[C@@]31O4)[C@@H](O)[C@]13O[C@H]1C=CC(=O)[C@]23C |  |  | > 10 µM | > 10 µM | 2 to 10 | > 10 µM |  |  | > 10 µM | 2 to 10 | 2 to 10 |  |  | > 10 µM |  |  | 2 to 10 |  | > 10 µM
CC1=C(C)C(=O)O[C@@H]([C@]2(C)OC(O)[C@@]34CC[C@H]5[C@@H](CC=C6CC=CC(=O)[C@@]65C)[C@](O)(CC[C@H]23)O4)C1 (stereo not given in full) |  |  | > 10 µM | > 10 µM | 2 to 10 | > 100 µM |  |  | > 10 µM | 2 to 10 | 2 to 10 |  |  | > 10 µM |  |  | 2 to 10 |  | > 10 µM
CC1=C(C)C(=O)O[C@@H]([C@]2(C)OC(O)[C@]34CC[C@H]5[C@@H]([C@H](O)C=C6CC=CC(=O)[C@@]65C)[C@@H]3CC[C@H]24)C1 (stereo not given in full) |  |  | > 10 µM | > 10 µM | 2 to 10 | > 10 µM |  |  | > 10 µM | 2 to 10 | 2 to 10 |  |  | > 10 µM |  |  | 2 to 10 |  | > 10 µM
CC1=C(C)C(=O)O[C@@H]([C@](C)(O)[C@H]2CC[C@H]3[C@@H]4[C@@H](O)C=C5[C@@H](O)C=CC(=O)[C@]5(C)[C@H]4CC[C@]23CO)C1 |  |  | > 10 µM | > 10 µM | 2 to 10 | > 10 µM |  |  | > 10 µM | 2 to 10 | 2 to 10 |  |  | > 10 µM |  |  | 2 to 10 |  | > 10 µM
CC1=C(CO)C(=O)O[C@@H]([C@]2(C)OC(O)[C@@]34CC[C@H]5[C@@H](CC=C6CC=CC(=O)[C@@]65C)[C@](O)(CC[C@H]23)O4)C1 (stereo not given in full) |  |  | > 10 µM | > 10 µM | 2 to 10 | > 10 µM |  |  | > 10 µM | 2 to 10 | 2 to 10 |  |  | > 10 µM |  |  | 2 to 10 |  | > 10 µM
C[C@]12C(=O)CC=CC1=C[C@H]1O[C@]3([C@@H]4C[C@]5(C)C(=O)O[C@H]4C[C@@]5(C)O)CC[C@@]4(O3)[C@H]1[C@@H]2CC[C@]4(C)O |  |  | > 10 µM | > 10 µM | 2 to 10 | > 10 µM |  |  | > 10 µM | 2 to 10 | 2 to 10 |  |  | > 10 µM |  |  | 2 to 10 |  | > 10 µM
CC1=C(C)C(=O)O[C@@H]([C@]2(C)OC(O)[C@]34CC[C@H]5[C@@H]([C@H](O)C=C6C=CCC(=O)[C@@]65C)[C@@H]3CC[C@H]24)C1 (stereo not given in full) |  |  | > 10 µM | > 10 µM | 2 to 10 | > 10 µM |  |  | > 10 µM | 2 to 10 | 2 to 10 |  |  | > 10 µM |  |  | 2 to 10 |  | > 10 µM
CC1=C(C)C(=O)O[C@@H]([C@]2(C)OC(O)[C@]34CC[C@H]5[C@@H]([C@@H](O)C=C6[C@@H](O)C=CC(=O)[C@@]65C)[C@@H]3CC[C@H]24)C1 (mixture of isomers) |  | 2 - 10 | > 10 µM | > 10 µM | 2 to 10 | > 10 µM |  |  | > 10 µM | 2 to 10 | 2 to 10 | > 10 µM | 2 - 10 | > 10 µM |  |  | 2 to 10 |  | > 10 µM
CC(=O)O[C@H]1C(=O)[C@@]2(C)[C@H]([C@H](OC(=O)c3ccccc3)[C@]3(O)C[C@H](OC(=O)[C@H](O)[C@@H](NC(=O)c4ccccc4)c4ccccc4)C(C)=C1C3(C)C)[C@]1(OC(C)=O)CO[C@@H]1C[C@@H]2O [PACLITAXEL] | 128 |  |  |  |  |  | 0.0016 µM | 0.196 µM |  |  |  |  |  |  | 0.0042 µM | 2.6 |  | 0.0015 µM | 
CC[C@]1(O)C[C@@H]2CN(CCc3c([nH]c4ccccc34)[C@@](C(=O)OC)(c3cc4c(cc3OC)N(C)[C@H]3[C@@](O)(C(=O)OC)[C@H](OC(C)=O)[C@]5(CC)C=CCN6CC[C@]43[C@@H]65)C2)C1 [VINBLASTINE] | 2388 |  |  |  |  |  | 0.0008 µM | 2.05 µM |  |  |  |  |  |  | 0.001 µM | 1.3 |  | 0.0009 µM | 
